# The source made the active and inactive calls. No cut-off for these calls is given here.
# Assays:
# Aspergillus flavus [1] = test: Ratio of fluconazole MIC to compound MIC for Aspergillus flavus after 24 hrs by two-fold serial dilution method; type: functional
# Saccharomyces cerevisiae = test: Antimicrobial activity against Saccharomyces cerevisiae by two-fold serial dilution method; type: functional
# Outline: (§1)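 MIC read by broth microdilution in microdilution plates.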
# Aspergillus flavus [2] = test: Antimicrobial activity against Aspergillus flavus after 24 hrs by two-fold serial dilution method; type: functional; outline: as §1
# Candida albicans = test: Antimicrobial activity against Candida albicans after 24 hrs by two-fold serial dilution method; type: functional; outline: as §1
# Shigella dysenteriae = test: Antimicrobial activity against Shigella dysenteriae after 24 hrs by two-fold serial dilution method; type: functional
# Pseudomonas aeruginosa = test: Antimicrobial activity against Pseudomonas aeruginosa after 24 hrs by two-fold serial dilution method; type: functional; outline: as §1
# Escherichia coli [3] = test: Antimicrobial activity against Escherichia coli DH52 after 24 hrs by two-fold serial dilution method; type: functional; conditions: DH52, 24 h
# [4] = Antimicrobial activity against Bacillus proteus after 24 hrs by two-fold serial dilution method; type: functional; outline: as §1
# Micrococcus luteus = test: Antimicrobial activity against Micrococcus luteus ATCC 4698 after 24 hrs by two-fold serial dilution method; type: functional; conditions: ATCC 4698, 24 h
# Bacillus subtilis = test: Antimicrobial activity against Bacillus subtilis after 24 hrs by two-fold serial dilution method; type: functional; outline: as §1
# Staphylococcus aureus [5] = test: Antimicrobial activity against methicillin-resistant Staphylococcus aureus N315 after 24 hrs by two-fold serial dilution method; type: functional; conditions: N315, 24 h
# Staphylococcus aureus [6] = test: Antimicrobial activity against Staphylococcus aureus ATCC 25923 after 24 hrs by two-fold serial dilution method; type: functional; conditions: ATCC 25923, 24 h
# DNA [7] = test: Competitive binding affinity to calf thymus DNA at 0.25 to 2 x 10^-5 mol/L by UV spectroscopy in presence of neutral red; type: nucleic-acid assay; conditions: Bos taurus
# DNA [8] = test: Binding affinity to calf thymus DNA by UV-vis spectroscopy; type: nucleic-acid assay; conditions: Bos taurus
# Outline: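 UV-vis absorption spectra of calf thymus DNA recorded with increasing concentrations of test compound. The DNA band at 260 nm was monitored for changes in intensity and wavelength.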
# Escherichia coli [9] = test: Ratio of chloromycin MIC to compound MIC for Escherichia coli DH52 after 24 hrs by two-fold serial dilution method; type: functional
compound,measurement,setting,value
CCCCCCCCn1cc(CN(Cc2cn(CCCCCCCC)nn2)N2C(=O)c3cccc4c(Br)ccc(c34)C2=O)nn1.Cl.Cl,Ratio,Aspergillus flavus [1],16
same,MIC,Saccharomyces cerevisiae,> 512 µg/mL
same,MIC,Aspergillus flavus [2],16 µg/mL
same,MIC,Candida albicans,> 512 µg/mL
same,MIC,Shigella dysenteriae,> 512 µg/mL
same,MIC,Pseudomonas aeruginosa,512 µg/mL
same,MIC,Escherichia coli [3],512 µg/mL
same,MIC,[4],512 µg/mL
same,MIC,Micrococcus luteus,> 512 µg/mL
same,MIC,Bacillus subtilis,> 512 µg/mL
same,MIC,Staphylococcus aureus [5],> 512 µg/mL
same,MIC,Staphylococcus aureus [6],> 512 µg/mL
CCCCCCCCn1cc(CN(Cc2cn(CCCCCCCC)nn2)N2C(=O)c3cccc4c(Br)ccc(c34)C2=O)nn1,Ratio,Aspergillus flavus [1],16
same,MIC,Saccharomyces cerevisiae,> 512 µg/mL
same,MIC,Aspergillus flavus [2],16 µg/mL
same,MIC,Candida albicans,> 512 µg/mL
same,MIC,Shigella dysenteriae,> 512 µg/mL
same,MIC,Pseudomonas aeruginosa,512 µg/mL
same,MIC,Escherichia coli [3],512 µg/mL
same,MIC,[4],> 512 µg/mL
same,MIC,Micrococcus luteus,> 512 µg/mL
same,MIC,Bacillus subtilis,> 512 µg/mL
same,MIC,Staphylococcus aureus [5],> 512 µg/mL
same,MIC,Staphylococcus aureus [6],> 512 µg/mL
O=C1c2cccc3c(Br)ccc(c23)C(=O)N1N(Cc1cn(Cc2ccc(Cl)c(Cl)c2)nn1)Cc1cn(Cc2ccc(Cl)c(Cl)c2)nn1,Activity,DNA [7],Active
same,K,DNA [8],2.34 ×10⁴ L/mol
Cl.Cl.Cl.Cl.O=C1c2cccc3c(Br)ccc(c23)C(=O)N1N(Cc1cn(Cc2cccc(Cl)c2)nn1)Cc1cn(Cc2cccc(Cl)c2)nn1,Ratio,Escherichia coli [9],2
same,MIC,Saccharomyces cerevisiae,64 µg/mL
same,MIC,Aspergillus flavus [2],> 512 µg/mL
same,MIC,Candida albicans,16 µg/mL
same,MIC,Shigella dysenteriae,512 µg/mL
same,MIC,Pseudomonas aeruginosa,64 µg/mL
same,MIC,Escherichia coli [3],2 µg/mL
same,MIC,[4],512 µg/mL
same,MIC,Micrococcus luteus,> 512 µg/mL
same,MIC,Bacillus subtilis,256 µg/mL
same,MIC,Staphylococcus aureus [5],256 µg/mL
same,MIC,Staphylococcus aureus [6],256 µg/mL

# From ChEMBL document CHEMBL3098102, “1,2,3-Triazole-derived naphthalimides as a novel type of potential antimicrobial agents: synthesis, antimicrobial activity, interaction with calf thymus DNA and human serum albumin” (Bioorg Med Chem Lett, 2014)
